Assay [1] can be described thus: Inhibition of tubulin polymerization. The procedure, abridged: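 Bovine brain tubulin at 10 μM in glutamate buffer was preincubated with compound at varying concentrations at 30 °C, then cooled to 0 °C. GTP was added to 0.4 mM and the mixture rewarmed to 30 °C. Assembly was followed by turbidity at 350 nm.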
Assay [2] in a line: Inhibition of bovine tubulin polymerisation after 20 mins by turbidimetric analysis. The arrangement: species or system Bos taurus. An outline of the steps: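 Bovine brain tubulin at 10 μM was preincubated with varying compound concentrations in glutamate buffer at 30 °C, cooled to 0 °C, and 0.4 mM GTP added. Samples were warmed to 30 °C and assembly followed by turbidity at 350 nm.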

For assay [3], the system named is LoVo. Briefly: Cytotoxicity against human LoVo cells after 72 hrs by MTT assay. Format: functional, cell-based. An outline of the steps: (§1)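 Cells seeded at 8 × 10^3 per well and left 18 h at 37 °C, 5% CO2, then given fresh medium with compound at a range of concentrations for 72 h; DMSO at most 0.25% final. Viability read by MTT relative to 0.25% DMSO-treated cells. […] LoVoDoxo kept in Ham's F12 with 0.1 μg/mL doxorubicin; A549-T12 kept in DMEM with 12 nM paclitaxel.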

For assay [4], the system named is Jurkat. Kind of assay: Cytotoxicity against human Jurkat cells after 72 hrs by MTT assay. The format is functional, cell-based. An outline of the steps:
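8 × 10^3 cells/well were preincubated 18 h at 37 °C, 5% CO2, then given graded concentrations for 72 h, with final DMSO not above 0.25%. Viability was read by MTT. […] Mean ± SE from at least three experiments.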

Assay [5] is described as follows: Cytotoxicity against human CEM/VBL100 cells after 72 hrs by MTT assay. Format: functional, cell-based. The settings on record: CEM/VBL100, 72 h. An outline of the steps: as §1
Assay [6] deals with HeLa. Kind of assay: Cytotoxicity against human HeLa cells after 72 hrs by MTT assay. Format: functional, cell-based.
Assay [7] has as its system MCF7. Briefly: Cytotoxicity against human MCF7 cells after 72 hrs by MTT assay. Format: functional, cell-based. The settings on record: MCF7, 72 h.
The subject of assay [8] is CCRF-CEM. Kind of assay: Cytotoxicity against human CEM cells after 72 hrs by MTT assay. The format is functional, cell-based. An outline of the steps: as §1
Assay [9] has as its system CCRF-CEM. Briefly: Resistance ratio of IC50 for human CEM/VBL100 cells to IC50 for human CEM cells. Format: functional.
The subject of assay [10] is A549. Briefly: Resistance ratio of IC50 for human A549-T12 cells to IC50 for human A549 cells. Format: functional.
Assay [11] relates to LoVo. Briefly: Resistance ratio of IC50 for human doxorubicin-resistant LoVo cells to human LoVo cells. Format: functional.
Assay [12] has as its system HT-29. Kind of assay: Cytotoxicity against human HT-29 cells after 72 hrs by MTT assay. The format is functional, cell-based. The settings on record: HT-29, 72 h.
The test system of assay [13] is HL-60. Kind of assay: Cytotoxicity against human HL60 cells after 72 hrs by MTT assay. Format: functional, cell-based. The settings on record: HL-60, 72 h.
Assay [14] relates to LoVo. Kind of assay: Cytotoxicity against human doxorubicin-resistant LoVo cells after 72 hrs by MTT assay. The format is functional, cell-based. An outline of the steps:
as §1

Assay [15] relates to HeLa. Briefly: Induction of cell cycle arrest in human HeLa cells assessed as increase in G2/M phase cells at 15 to 250 nM after 24 hrs by flow cytometry. Format: functional, cell-based. An outline of the steps: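 Exponentially growing HeLa cells (5 × 10^5) were treated 24 h at 15–250 nM. Cells were fixed in ice-cold 70% ethanol, lysed with RNase A/0.1% Triton X-100 buffer and stained with propidium iodide. DNA content was measured by flow cytometry to score G2/M fraction. Mean ± SEM of three independent experiments.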

A short description of assay [16]: Cytotoxicity against human A549-T12 cells after 72 hrs by MTT assay. Format: functional, cell-based. The settings on record: A549, 72 h. The procedure, abridged:
as §1

Assay [17] deals with A549. Kind of assay: Cytotoxicity against human A549 cells after 72 hrs by MTT assay. The settings on record: A549, 72 h. The format is functional, cell-based.
Assay [18] is filed under the species Bos taurus. Kind of assay: Displacement of [3H]colchicine from bovine tubulin at 5 uM by DEAE-cellulose filter method. The procedure, abridged: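 Inhibition of [3H]colchicine binding was measured in mixtures of 1 μM tubulin, 5 μM [3H]colchicine and 5 μM test compound. Results are percent inhibition of binding.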

Active and inactive are the calls of the source. The calls are words filed in the database; no cut-off is given here.

As to `COc1ccc(-c2nnnn2-c2cc(OC)c(OC)c(OC)c2)cc1N`, in assay [1], the IC50 was found to be 2000 nM.

`CCOc1ccc(-c2nnnn2-c2cc(OC)c(OC)c(OC)c2)cc1Cl`: the IC50 was 2000 nM in assay [2]; 12.5 nM in assay [3]; 0.23 nM in assay [4]; 0.7 nM in assay [5]; 2.6 nM in assay [6]; 1.8 nM in assay [7]. The IC50 in assay [8] is 0.7 nM; in assay [12], 1.6 nM; in assay [13] it was 0.8 nM; in [14], 15.7 nM; in assay [16], 31.5 nM; in assay [17], 28.8 nM. The “Ratio IC50” value was found to be 1 in [9], 1.1 in assay [10] and 1.3 in assay [11]. Besides, the result in assay [15] was Active. For the same compound, the inhibition in assay [18] came to 58%.

The values above are taken from ChEMBL document CHEMBL1944515 (J Med Chem, 2012).
